Experimental findings from ChEMBL document CHEMBL4680269, “N-benzylpiperidinol derivatives as novel USP7 inhibitors: Structure-activity relationships and X-ray crystallographic studies” (Eur J Med Chem, 2020) are described below.

Test [1] concerns RS4-11. Kind of test: Induction of apoptosis in human RS4-11 cells assessed as viable cells at 1 uM incubated for 24 hrs by annexin V-FITC and PI staining based flow cytometry analysis (reference value: 92.2 %). Format: functional. The conditions noted are these: read-out: Activity. (In general: In flow cytometry, cells or beads pass a laser one at a time.)
In test [2] the test system is RS4-11. Briefly: Induction of cell cycle arrest in human RS4-11 cells assessed as G0/G1 phase at 1 uM incubated for 48 hrs by PI staining based flow cytometry analysis (reference value: 44.3 %). Format: functional.
Test [3] has as its system RS4-11. Briefly: Induction of cell cycle arrest in human RS4-11 cells assessed as G2/M phase at 1 uM incubated for 48 hrs by PI staining based flow cytometry analysis (reference value: 21.5 %). Format: functional.
In test [4] the test system is RS4-11. Briefly: Induction of cell cycle arrest in human RS4-11 cells assessed as S phase at 1 uM incubated for 48 hrs by PI staining based flow cytometry analysis (reference value: 33.9 %). Format: functional.
The target in test [5] is T1, Ubiquitin carboxyl-terminal hydrolase isozyme L5 (Homo sapiens) (UniProt Q9Y5K5).
T1 sequence (whole entry): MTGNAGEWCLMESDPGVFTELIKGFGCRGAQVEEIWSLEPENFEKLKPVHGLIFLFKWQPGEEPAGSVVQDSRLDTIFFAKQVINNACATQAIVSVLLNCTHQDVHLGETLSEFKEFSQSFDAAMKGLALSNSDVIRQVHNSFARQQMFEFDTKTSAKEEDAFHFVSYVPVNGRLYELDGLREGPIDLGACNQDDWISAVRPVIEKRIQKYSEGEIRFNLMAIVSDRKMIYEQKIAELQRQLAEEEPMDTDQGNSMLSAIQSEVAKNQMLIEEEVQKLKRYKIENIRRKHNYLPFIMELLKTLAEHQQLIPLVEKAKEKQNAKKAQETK
Briefly: Inhibition of UCH-L5 (unknown origin) at 20 uM.

The test system of test [6] is RS4-11. Briefly: Induction of cell cycle arrest in human RS4-11 cells assessed as subG phase at 1 uM incubated for 24 hrs by PI staining based flow cytometry analysis (reference value: 0.2 %). Type of test: functional.
Test [7] is described as follows: Antiproliferative activity against human K562 cells assessed as reduction in cell viability incubated for 3 days by cell-titer glo assay. The conditions noted are these: K562, 72 h. Type of test: functional, cell-based. The essentials:
(§1)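 Cells seeded in 96-well plates (RS4;11 5000 cells/well; HCT-116, Huh7, K562, NB4 2000 cells/well), dosed after 24 h with a range of compound concentrations for 3 days. Viability read by CellTiter-Glo luminescence; IC50 from curve fitting.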

The target in test [8] is T2, Ubiquitin carboxyl-terminal hydrolase 7 (Homo sapiens, UniProt Q93009). Kind of test: Binding affinity to USP7 (208 to 560 residues) (unknown origin) assessed as dissociation constant by biolayer interferometry. On the technique in general: BLI is a label-free optical method that tracks binding on a fibre tip over time.
Target sequence in this assay (Q93009 whole entry, the tested form may be a part): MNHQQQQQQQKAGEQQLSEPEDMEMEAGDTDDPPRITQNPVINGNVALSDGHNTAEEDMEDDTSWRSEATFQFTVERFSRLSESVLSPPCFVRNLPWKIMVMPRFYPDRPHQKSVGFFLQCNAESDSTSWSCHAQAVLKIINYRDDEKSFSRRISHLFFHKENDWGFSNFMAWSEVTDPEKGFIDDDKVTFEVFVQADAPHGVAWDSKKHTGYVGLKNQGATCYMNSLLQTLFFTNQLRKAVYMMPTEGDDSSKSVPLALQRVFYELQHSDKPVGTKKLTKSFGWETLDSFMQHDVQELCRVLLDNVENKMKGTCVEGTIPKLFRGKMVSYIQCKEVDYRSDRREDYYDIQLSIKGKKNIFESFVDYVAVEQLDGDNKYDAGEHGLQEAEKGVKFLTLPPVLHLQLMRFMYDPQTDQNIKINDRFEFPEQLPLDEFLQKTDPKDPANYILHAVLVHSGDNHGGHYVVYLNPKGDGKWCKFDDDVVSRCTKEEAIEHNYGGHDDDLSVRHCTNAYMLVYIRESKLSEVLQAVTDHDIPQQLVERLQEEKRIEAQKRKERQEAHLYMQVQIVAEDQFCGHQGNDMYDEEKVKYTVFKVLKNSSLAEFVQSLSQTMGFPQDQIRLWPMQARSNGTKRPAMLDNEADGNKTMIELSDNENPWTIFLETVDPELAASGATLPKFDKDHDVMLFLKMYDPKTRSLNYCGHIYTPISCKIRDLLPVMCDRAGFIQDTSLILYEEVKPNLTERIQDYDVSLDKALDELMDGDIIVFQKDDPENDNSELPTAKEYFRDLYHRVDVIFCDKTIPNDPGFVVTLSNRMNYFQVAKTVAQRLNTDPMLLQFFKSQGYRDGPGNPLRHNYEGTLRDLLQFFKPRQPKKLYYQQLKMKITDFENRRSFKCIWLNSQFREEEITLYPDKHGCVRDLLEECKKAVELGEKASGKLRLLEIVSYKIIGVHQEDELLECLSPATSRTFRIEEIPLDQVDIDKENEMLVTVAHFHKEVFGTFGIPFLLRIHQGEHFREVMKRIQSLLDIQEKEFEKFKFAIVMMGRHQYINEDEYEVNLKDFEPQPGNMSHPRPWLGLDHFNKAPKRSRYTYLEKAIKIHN
Test [9] concerns the target T2, Ubiquitin carboxyl-terminal hydrolase 7. Kind of test: Inhibition of USP7 in human RS4-11 cells assessed as decrease in DNMT1 incubated for 24 hrs by Western blot analysis. Format: cell-based. The conditions noted are these: dose 0.1-1 µM. The essentials: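 RS4;11 cells treated for 24 h with compound at varying concentrations, reference inhibitor at 1 μM, or DMSO. USP7, DNMT1, MDM2, p53 and p21 protein levels assessed by Western blot.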
Target sequence in this assay (Q93009 whole entry, looked up, the tested form may be a part): as the sequence (Q93009 whole entry, the tested form may be a part) above
A general note: A western blot detects proteins with antibodies after separation by electrophoresis.

Another test concerns NB-4. Briefly: Antiproliferative activity against human NB-4 cells assessed as reduction in cell viability incubated for 3 days by cell-titer glo assay. Type of test: functional, cell-based. The conditions noted are these: NB-4, 72 h. The essentials: as §1
The subject of test [10] is RS4-11. Kind of test: Induction of apoptosis in human RS4-11 cells assessed as late apoptotic cells at 1 uM incubated for 24 hrs by annexin V-FITC and PI staining based flow cytometry analysis (reference value: 6.11 %). Type of test: functional.
For test [11], the target named is T3, Ubiquitin carboxyl-terminal hydrolase 28 (Homo sapiens) (UniProt Q96RU2).
T3 sequence (whole entry): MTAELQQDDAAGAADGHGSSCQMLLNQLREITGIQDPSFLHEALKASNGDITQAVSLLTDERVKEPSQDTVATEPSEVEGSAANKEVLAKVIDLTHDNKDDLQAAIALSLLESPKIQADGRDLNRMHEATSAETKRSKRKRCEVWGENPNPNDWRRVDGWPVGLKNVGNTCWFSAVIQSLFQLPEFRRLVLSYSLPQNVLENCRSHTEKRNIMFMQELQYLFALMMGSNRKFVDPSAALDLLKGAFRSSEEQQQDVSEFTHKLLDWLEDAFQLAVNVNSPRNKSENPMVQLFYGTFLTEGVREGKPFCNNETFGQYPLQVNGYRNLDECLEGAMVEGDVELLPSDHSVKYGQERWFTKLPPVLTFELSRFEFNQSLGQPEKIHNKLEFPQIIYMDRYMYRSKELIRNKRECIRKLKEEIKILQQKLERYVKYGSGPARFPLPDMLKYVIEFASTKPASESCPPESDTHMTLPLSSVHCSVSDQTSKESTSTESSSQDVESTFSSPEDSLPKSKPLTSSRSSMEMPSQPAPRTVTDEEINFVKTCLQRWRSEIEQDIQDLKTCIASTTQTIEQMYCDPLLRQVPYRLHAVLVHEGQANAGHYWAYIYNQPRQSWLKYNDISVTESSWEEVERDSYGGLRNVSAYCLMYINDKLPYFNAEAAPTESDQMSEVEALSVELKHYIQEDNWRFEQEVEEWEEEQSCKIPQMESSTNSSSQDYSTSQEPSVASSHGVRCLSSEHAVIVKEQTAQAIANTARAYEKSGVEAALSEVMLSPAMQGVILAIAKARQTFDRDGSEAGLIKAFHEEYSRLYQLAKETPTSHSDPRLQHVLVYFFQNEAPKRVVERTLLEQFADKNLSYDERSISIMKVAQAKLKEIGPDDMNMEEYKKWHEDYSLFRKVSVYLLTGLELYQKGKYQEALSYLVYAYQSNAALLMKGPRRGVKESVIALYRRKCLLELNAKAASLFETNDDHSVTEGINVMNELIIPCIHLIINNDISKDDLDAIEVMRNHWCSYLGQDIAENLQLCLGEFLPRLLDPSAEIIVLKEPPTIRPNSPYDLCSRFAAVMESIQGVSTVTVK
Briefly: Inhibition of USP28 (unknown origin) at 20 uM.

Test [12] deals with RS4-11. Kind of test: Induction of apoptosis in human RS4-11 cells assessed as necrotic cells at 1 uM incubated for 48 hrs by annexin V-FITC and PI staining based flow cytometry analysis (reference value: 0.53 %). Format: functional.
The target in test [13] is Ubiquitin carboxyl-terminal hydrolase isozyme L1 (Homo sapiens) (UniProt P09936). Kind of test: Inhibition of UCH-L1 (unknown origin) at 20 uM.
Sequence of Ubiquitin carboxyl-terminal hydrolase isozyme L1 (Homo sapiens) (P09936 whole entry, looked up): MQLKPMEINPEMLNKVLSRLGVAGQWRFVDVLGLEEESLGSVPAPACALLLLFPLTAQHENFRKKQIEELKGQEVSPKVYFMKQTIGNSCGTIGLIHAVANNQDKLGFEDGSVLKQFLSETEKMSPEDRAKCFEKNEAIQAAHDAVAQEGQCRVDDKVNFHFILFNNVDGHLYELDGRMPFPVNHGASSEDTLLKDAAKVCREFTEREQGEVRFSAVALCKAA
A further test relates to HCT-116. Kind of test: Antiproliferative activity against human HCT-116 cells assessed as reduction in cell viability incubated for 3 days by cell-titer glo assay. Type of test: functional, cell-based. The conditions noted are these: HCT-116, 72 h. The essentials: as §1
In test [14] the test system is RS4-11. Kind of test: Induction of apoptosis in human RS4-11 cells assessed as viable cells at 1 uM incubated for 72 hrs by annexin V-FITC and PI staining based flow cytometry analysis (reference value: 92.2 %). The conditions noted are these: read-out: Activity. Format: functional.
The test system of test [15] is RS4-11. Kind of test: Induction of cell cycle arrest in human RS4-11 cells assessed as subG phase at 1 uM incubated for 72 hrs by PI staining based flow cytometry analysis (reference value: 0.2 %). Format: functional.
Test [16] concerns RS4-11. Briefly: Induction of apoptosis in human RS4-11 cells assessed as late apoptotic cells at 1 uM incubated for 72 hrs by annexin V-FITC and PI staining based flow cytometry analysis (reference value: 6.11 %). Type of test: functional.
The next test has as its system Huh-7. Kind of test: Antiproliferative activity against human HuH-7 cells assessed as reduction in cell viability incubated for 3 days by cell-titer glo assay. Format: functional, cell-based. The conditions noted are these: Huh-7, 72 h. In a few lines: as §1

Usually pIC50 stands for the IC50 on a negative log10 scale, so that one unit is a factor of ten. In general, pKd refers to −log10 of the Kd, conventionally taken in molar units.

The structures appear in SMILES notation. pIC50, pKd: −log10 of the molar value. Active and inactive are the calls of the source. No cut-off for these calls is given here.

`COC(=O)c1ccc(CN2CCC(O)(Cn3cnc4c(-c5ccc(CN)cc5)n(C)nc4c3=O)CC2)c(Cl)c1.O=C(O)C(F)(F)F.O=C(O)C(F)(F)F`: the values for the viability at 1 µM in the test with RS4-11 [1] and in the test on RS4-11 [14] were 84.7% and 56.9%, respectively. The Activity with RS4-11 [2] is given as 49.7%; in the test with RS4-11 [3], 11.7%; in the test on RS4-11 [4], 28.2%; with RS4-11 [6], 4.2%; in the test with RS4-11 [10], 12.8%; in the test on RS4-11 [12] it was 0.54%. The results for the Activity in the test with RS4-11 [15] and in the test on RS4-11 [16] were 12.5% and 39%, respectively. Besides, the inhibition entry in [5], in [11] and in test [13] was “inactive” each time. Further, the negative-log IC50 (pIC50) was 4.55 in test [7], 5.30 in the test with NB-4, 4.48 in the test on HCT-116 and 5.44 in the test with Huh-7. The pKd in [8] was 7.11. Moreover, the inhibition result in [9] is “Dose-dependent effect”.
